RGS4 inh: inhibitors of human RGS4. P49798. HEK293 M3R/RGS4 inducible, Fluo-4 calcium flux; stronger effect = higher value; triggered by carbachol at its EC20. B-score at 10 µM. 310,000 compounds, 0.45% hits;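 active = B-score, a plate-corrected calcium signal, over three deviations above library mean, with baseline fluorescence within five deviations of library mean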;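 note: RGS4 expression induced by doxycycline in cells with stable M3 receptor; B-score is computed from the integrated fluorescence ratio over baseline after carbachol; higher B-score means a larger calcium signal and so more RGS4 inhibition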
Target sequence (P49798 whole entry, looked up): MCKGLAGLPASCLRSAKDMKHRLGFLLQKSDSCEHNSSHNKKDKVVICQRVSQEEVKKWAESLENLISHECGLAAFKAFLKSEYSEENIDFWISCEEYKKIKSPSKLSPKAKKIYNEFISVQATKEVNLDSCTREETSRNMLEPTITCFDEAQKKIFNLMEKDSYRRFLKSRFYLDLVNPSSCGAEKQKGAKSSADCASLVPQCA
MrgX1 antag: blocks BAM8-22 activation of human MrgX1 receptor. MRGX1-HEK293 calcium flux, Fluo-4, BAM8-22 antagonism; stronger effect = lower value. B-score at 10 µM. 310,000 compounds, 1.3% hits. AID 588676;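 active = calcium-response B-score plate-corrected more than 3 library SD below zero, starting fluorescence within 5 deviations, no agonist response on first addition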;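 note: peak minus trough fluorescence over baseline after final BAM8-22 challenge near maximal dose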
Target sequence (Q96LB2 whole entry, looked up): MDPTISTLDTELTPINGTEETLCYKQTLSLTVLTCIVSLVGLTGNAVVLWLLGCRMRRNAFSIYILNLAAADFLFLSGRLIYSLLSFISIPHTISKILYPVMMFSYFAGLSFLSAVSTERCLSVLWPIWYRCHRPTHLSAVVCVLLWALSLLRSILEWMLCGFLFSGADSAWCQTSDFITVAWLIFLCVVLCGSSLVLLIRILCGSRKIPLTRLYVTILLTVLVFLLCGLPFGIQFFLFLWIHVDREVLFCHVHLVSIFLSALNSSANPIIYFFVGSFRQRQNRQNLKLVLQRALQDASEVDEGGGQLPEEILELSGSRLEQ
MrgX1 ag: activates human MrgX1 receptor signaling. MrgX1-HEK293 cells, Fluo-4 calcium fluorescence, agonist mode; stronger effect = higher value. B-score at 10 µM. 310,000 compounds, 0.44% hits;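 active = calcium response B-score plate-corrected fluorescence ratio at least 3 library SD, with starting fluorescence B-score inside 5 SD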
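Assay system: stable human MrgX1 HEK293 cell line. Quantity: 15,000 cells per well. Schedule: cells plated overnight, dye loaded 0.5 h 37 °C, 0.5 h room temperature. Detection: Fluo-4 NW calcium-flux fluorescence, kinetic read. Read-out basis: peak-minus-minimum fluorescence over baseline, converted to B scores. Control set: positive and negative control wells on each plate.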
MrgX1 allo act: allosterically activates human MrgX1 receptor signaling. MrgX1-HEK293, Fluo-4 calcium flux, FDSS; stronger effect = higher value. B-score at 10 µM. Q96LB2. 310,000 compounds, 0.63% hits;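 active = plate-corrected calcium response at least 3 library SD above typical, normal starting fluorescence, not activating the receptor alone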;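 note: compound read alongside a low EC10 to EC30 dose of BAM8-22 agonist; peak minus trough fluorescence over baseline measured at the second addition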
RGS4 act: RGS4 potentiation or activation; 310,000 compounds, 0.92% hits; HEK293 M3R/inducible RGS4, carbachol calcium flux Fluo4; stronger effect = lower value; AID 463111; B-score at 10 µM;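 active = B-score of the integrated calcium signal more than 4 SD below the library mean, with starting fluorescence not abnormally high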;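 note: negative B-score means reduced calcium response which marks RGS4 activation or potentiation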
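Assay system: HEK293 FlpIn-TREx cells, stable M3R, doxycycline-inducible RGS4 / Probe or stimulus: carbachol, ECmax concentration / Times: overnight RGS4 induction, 30 min dye load 37 °C, 20 min compound RT / Signal: kinetic calcium fluorescence imaging with Fluo4-AM dye, 2 µM / Measure: Agonist-evoked peak-minus-minimum fluorescence over baseline, integrated ratio, B score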
RGS4 block valid: validation of RGS4 inhibitors; shares compounds with RGS4 inh; HEK293 M3R/RGS4, carbachol calcium Fluo-4 fluorescence; carbachol added at its EC20; 0 = buffer wells, 100 = carbachol control; calcium response, % at 10 µM; 1,700 compounds, 65% hits; AID 492999;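 active = duplicate-averaged calcium response above the buffer-only control mean plus 5 SD of those controls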;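 note: integrated fluorescence ratio F max minus min over baseline F0; higher response in RGS4-induced cells means RGS4 inhibition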
RGS4 uninduced: checks RGS4 inhibitor effects in non-induced HEK293 M3R cells | carbachol calcium Fluo-4; submaximal (EC20) carbachol stimulus; buffer wells 0%, carbachol control wells 100% | 1,900 compounds, 20% hits | shares compounds with RGS4 inh | activity (percent), % at 10 µM; call rule not given here;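 note: RGS4 induction absent so cells express M3R without RGS4; higher means more calcium signal and flags a non-specific hit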
RGS4 inh ctr2: signal in non-induced cells without carbachol, RGS4 inhibitor counter-screen. shares compounds with RGS4 inh. HEK293 M3R/RGS4 non-induced, Fluo-4 calcium, no carbachol; normalised: buffer wells 0%, carbachol wells 100%. calcium response (agonist-mode artifact), % at 10 µM. 1,900 compounds, 22% hits. AID 493001;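 active = duplicate-averaged calcium rise in uninduced cells above buffer wells' mean plus 5 SD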
A number is an active result; n = inactive; x = no result shown. An excerpt weighted towards active compounds, which were near 3.5% of everything screened.

SMILES | RGS4 inh | MrgX1 antag | MrgX1 ag | MrgX1 allo act | RGS4 act | RGS4 block valid | RGS4 uninduced | RGS4 inh ctr2
COc1ccc(/C=C2/C(=O)ON=C2c2ccccc2)cc1OC | n | n | n | n | n | x | n | 64%
O=c1cc(-c2ccccc2Cl)oc2c([N+](=O)[O-])c(O)cc(O)c12 | 10 | n | n | n | n | 32% | 52% | n
Oc1ccccc1C=NCCN=Cc1ccccc1O | n | n | n | n | n | x | x | x
O=C1ON=C(c2ccccc2)/C1=C/c1ccc(O)c(O)c1 | 5.7 | n | n | n | n | 26% | n | 53%
COc1cccc(/C=C2/C(=O)NN(c3ccccc3)C2=O)c1 | 7.5 | n | n | n | n | n | n | 8.0%
COc1ccc(C2C(C(=O)Nc3cc(OC)c(OC)c(OC)c3)c3ccccc3C(=O)N2C)cc1OC (stereo unspecified) | n | n | n | n | n | x | x | x
COc1ccc(Cn2c(=O)c3[nH]cnc3n(-c3ccccc3C)c2=O)cc1 | 7.8 | n | n | n | n | 15% | 38% | n
O=C1/C(=C\c2ccc(O)cc2)SC(=S)N1Cc1ccccc1 | 8.1 | n | n | n | n | 14% | n | 28%
Nc1nc(Nc2cccc(F)c2)nc(NCc2ccco2)c1[N+](=O)[O-] | n | n | n | n | n | n | n | n
Cc1cnc(NC(=O)C2CCC(C(C)(C)C)CC2)s1 (stereo unspecified) | n | n | n | n | n | x | x | x
O=C(/C=C/c1cccnc1)c1ccc(O)cc1 | 5.2 | n | n | n | n | 15% | n | n
CCN(CCO)c1nc(NCc2ccccc2)c2cnn(C)c2n1 | n | n | n | n | n | x | x | x
O=C(NCCc1ccccc1)C(=S)N1CCCCC1 | n | n | n | n | n | x | x | x
O=C(O)C/C(=C\c1ccc2c(c1)OCO2)c1nc2ccccc2s1 | n | n | n | n | n | x | x | x
COc1cc2c(cc1[N+](=O)[O-])n(C(C)C)c(=O)n2C(C)C | 4.8 | n | n | n | n | n | 39% | n
COc1ccc(C(=O)NNC(=S)NC(=O)c2cccnc2)cc1 | n | n | n | n | n | x | x | x
COc1ccc(OC)c(Nc2c3ccccc3nc3ccccc23)c1 | n | n | n | n | n | x | x | x
Cc1ccc(-n2nc(C)c3c2OC(N)=C(C#N)C3c2ccncc2)cc1 (stereo unspecified) | n | n | n | n | n | x | x | x
COc1cc(/C=C/C(=O)c2ccc([N+](=O)[O-])o2)ccc1O | 8.73 | n | n | n | n | 39.0% | n | n
COc1ccccc1Nc1nc(N)nc(CN2CCN(c3ccccc3)CC2)n1 | n | n | n | n | n | x | x | x
O=C(CCN1CCN(C(=O)c2ccccc2)CC1)c1ccc(Br)cc1 | 6 | n | n | n | n | n | n | 10%
Cc1cccc(C)c1NC(=O)COC(=O)c1cccc2c1C(=O)c1ccccc1C2=O | n | n | n | n | n | x | x | x
Cc1ccccc1OCc1nnc(SCC(=O)Nc2ccc3c(c2)oc2ccccc23)n1C | 5.1 | n | n | n | n | 14% | n | n
CCOC(=O)CC(=O)CSc1nc(C)cc(-c2cccnc2)c1C#N | n | n | n | n | n | x | x | x
N#Cc1cccnc1N1CCN(C(=O)COCC(=O)O)CC1 | n | n | n | n | n | x | x | x
CCc1ccc(NC(=O)C2CCC(CNC(=O)[C@@H]3Cc4ccccc4CN3)CC2)cc1 (stereo partly specified) | n | n | n | n | n | x | x | x
N#CC1=C(N)N=C(SCc2cccc3ccccc23)C(C(N)=O)C12CCCCC2 (stereo unspecified) | 5.9 | n | n | n | n | 16% | n | n
